{"data": "Experimental data collected from several papers", "note": "Protocols differ between the studies behind these lines."}
{"Structure (SMILES)": "CC(C)(Nc1nc(-c2ccccn2)nc2ccccc12)c1ccccn1", "system": "female BALB/c mouse, plasma", "setting": "intravenous, 1 mg/kg, 4.98 min", "endpoint": "concentration", "result": "1460 ng/mL"}
{"Structure (SMILES)": "CC(C)(O)c1ccccc1-c1ccc2[nH]c(/C=C/c3ccc(C(F)(F)F)cc3)nc2c1", "system": "male human, plasma", "setting": "oral, 60 mg, single dose, fasted, healthy volunteers", "endpoint": "MRT", "result": "91.4 h"}
{"Structure (SMILES)": "CC(C)CN(C[C@@H](O)[C@H](Cc1ccccc1)NC(=O)O[C@H]1CO[C@H]2OCC[C@H]21)S(=O)(=O)c1ccc(N)cc1", "system": "BALB/c mouse, plasma", "setting": "intravenous, 25 mg/kg, 12 h", "endpoint": "concentration", "result": "31.4 ng/mL"}
{"Structure (SMILES)": "O=c1nc(N2CCN(CC3CCCCC3)CC2)sc2c([N+](=O)[O-])cc(C(F)(F)F)cc12", "system": "CD-1 mouse, lung", "setting": "oral, 100 mg/kg, 15 min", "endpoint": "concentration", "result": "431 ng/mL"}
{"Structure (SMILES)": "O=S(=O)(c1ccc(-c2ccc3nccc(Nc4ccncn4)c3c2)cc1)N1CCOCC1", "system": "female BALB/c mouse, plasma", "setting": "intraperitoneal, 10 mg/kg, 24 h", "endpoint": "concentration", "result": "0 ng/mL"}
{"Structure (SMILES)": "O=C(O)C1CCN(c2ncc(-c3ccc4c(c3)OCCCO4)s2)CC1", "system": "male Swiss mouse, plasma", "setting": "oral, 30 mg/kg, 1 h, single dose", "endpoint": "concentration", "result": "7580 ng/mL"}
{"Structure (SMILES)": "c1cnc2ccc(Nc3nc(NC4CC4)c4nc[nH]c4n3)cc2c1", "system": "human, plasma", "setting": "oral, 50 mg/m², patients", "endpoint": "MRT(0-t)", "result": "6.4 h"}
{"Structure (SMILES)": "CC(C)Oc1cccc(-c2cnc(N3CCC(C(N)=O)CC3)s2)c1", "system": "male Swiss mouse, brain", "setting": "oral, 30 mg/kg, 4 h, single dose", "endpoint": "concentration", "result": "83 nM"}
{"Structure (SMILES)": "CC(C)(C)c1ccc(O)c(CN(Cc2cc(C(C)(C)C)ccc2O)C2CCC(NC(N)=O)CC2)c1 (stereo not shown)", "system": "male C57BL/6 mouse, brain", "setting": "intraperitoneal, 25 mg/kg, single dose", "endpoint": "half-life", "result": "606 min"}
{"Structure (SMILES)": "c1ccc(-c2nc(N3CCC(c4ccccn4)C3)c3ccccc3n2)nc1 (stereo not shown)", "system": "female BALB/c mouse, plasma", "setting": "oral, 50 mg/kg, 1 h", "endpoint": "concentration", "result": "2940 ng/mL"}
